# Measured values as given in ChEMBL document CHEMBL4425127 (J Med Chem, 2016).
# The source made the active and inactive calls. The rule behind the calls is not given here.
# What was measured:
# [1] = Half life in Sprague-Dawley rat at 6 umol/kg, iv by HPLC analysis; assay type: ADME, organism-based; settings: in vivo
# Outline: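 Rats (n = 5) received a single tail-vein injection in physiological saline. Plasma levels measured by HPLC, using a reversed-phase C18 gradient with ammonium-containing aqueous/acetonitrile eluents over 5 min at 0.6 mL/min.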
# MDCK = experiment: Cytotoxicity against MDCK cells assessed as reduction in cell viability after 72 hrs by MTT assay; assay type: cell-based, Canis lupus familiaris; settings: dog
# [2] = Inhibition of recombinant Influenza A virus (A/Anhui/1/2013(H7N9)) Neuraminidase N9 expressed in baculovirus infected insect cells using 4-MU-NANA as substrate preincubated for 30 mins followed by substrate addition by microplate reader analysis
# Outline: (§1)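 Purified recombinant NA, with activity pre-set to roughly 10–50 nM in PBS, preincubated with serial 5-fold inhibitor dilutions in PBS (top 1 mM) at 37 °C for 30 min. MUNANA solution (167 μM, PBS) then added. Fluorescence read at ex 355/em 460 nm.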
# Influenza A virus [3] = experiment: Antiviral activity against Influenza A virus (A/Anhui/1/2013(H7N9)) expressing A/Puerto Rico/8/34(H1N1) genes infected in MDCK cells assessed as reduction in viral replication after 72 hrs by hemagglutination test; assay type: functional, organism-based
# Influenza A virus H3N2 [4] = experiment: Antiviral activity against Influenza A virus (A/Moscow/10/99(H3N2)) expressing A/Puerto Rico/8/34(H1N1) genes infected in MDCK cells assessed as reduction in viral replication after 72 hrs by hemagglutination test; assay type: functional, organism-based, A/Moscow/10/1999(H3N2)
# [5] = Inhibition of recombinant Influenza A virus (A/Moscow/10/99(H3N2)) Neuraminidase N2 expressed in baculovirus infected insect cells using 4-MU-NANA as substrate preincubated for 30 mins followed by substrate addition by microplate reader analysis; set-up: species or system Influenza A virus (A/Moscow/10/1999(H3N2)); outline: as §1
# Influenza A virus [6] = experiment: (§2) Antiviral activity against Influenza A virus (A/Puerto Rico/8/34(H1N1)) assessed as decrease in lung lesions at 20 mg/kg qd administered intranasally as single dose at 2 hrs post infection measured after 7 days post infection by hematoxylin and eosin staining based microscopic analysis; assay type: functional, organism-based; settings: A/Puerto Rico/8/1934(H1N1)
# Influenza A virus [7] = experiment: Antiviral activity against Influenza A virus (A/Puerto Rico/8/34(H1N1)) infected in Balb/c mouse assessed as bronchial wall thickening in lungs at 5 mg/kg qd administered intranasally for 7 days starting from 1 day post infection by hematoxylin and eosin staining based microscopic analysis; assay type: functional, organism-based; settings: A/Puerto Rico/8/1934(H1N1)
# Influenza A virus [8] = experiment: Antiviral activity against Influenza A virus (A/Puerto Rico/8/34(H1N1)) infected in Balb/c mouse assessed as respiratory epithelium desquamation at 5 mg/kg qd administered intranasally for 7 days starting from 1 day post infection by hematoxylin and eosin staining based microscopic analysis; assay type: functional, organism-based; settings: A/Puerto Rico/8/1934(H1N1)
# Influenza A virus [9] = experiment: Antiviral activity against Influenza A virus (A/Puerto Rico/8/34(H1N1)) assessed as decrease in lung lesions at 10 mg/kg qd administered intranasally for 7 days starting from 1 day post infection by hematoxylin and eosin staining based microscopic analysis; assay type: functional, organism-based; settings: A/Puerto Rico/8/1934(H1N1)
# Influenza A virus [10] = experiment: (§3) Antiviral activity against Influenza A virus (A/Puerto Rico/8/34(H1N1)) infected in Balb/c mouse assessed as protection against lethal virus challenge by measuring mouse survival at 20 mg/kg administered intranasally as single dose at 2 hrs post infection measured up to 9 days post treatment; assay type: functional, organism-based; settings: A/Puerto Rico/8/1934(H1N1)
# Outline: (§4)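 BALB/c mice (6 per group) inoculated intranasally under anaesthesia with 10^5 pfu in 40 μL PBS. Inhibitor given intranasally in 40 μL PBS, either daily for 7 days from day 1 or once at 2 h pi; PBS-treated infected and uninfected controls. Weight and survival followed for 14 days; death counted at 25% weight loss or moribund. Mantel–Cox test.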
# [11] = Binding affinity to recombinant Influenza A virus (A/Moscow/10/99(H3N2)) Neuraminidase N2 expressed in baculovirus infected insect cells measured up to 400 sec by surface plasmon resonance analysis; set-up: species or system Influenza A virus (A/Moscow/10/1999(H3N2))
# Outline: (§5)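 NA covalently immobilised on CM5 chip by amine coupling. Analyte passed over at several concentrations in running buffer. BSA served as negative control protein. Constants from a steady-state affinity model; triplicate experiments.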
# Influenza A virus [12] = experiment: as §2, with “Rico/8/34(H1N1)) infected in Balb/c mouse” for “Rico/8/34(H1N1))”, “respiratory epithelium desquamation” for “decrease in lung lesions”; assay type: functional, organism-based; settings: A/Puerto Rico/8/1934(H1N1)
# Influenza A virus [13] = experiment: as §2, with “Rico/8/34(H1N1)) infected in Balb/c mouse” for “Rico/8/34(H1N1))”, “bronchial wall thickening” for “decrease”, “lungs” for “lung lesions”; assay type: functional, organism-based; settings: A/Puerto Rico/8/1934(H1N1)
# Influenza A virus [14] = experiment: Antiviral activity against Influenza A virus (A/Puerto Rico/8/34(H1N1)) infected in Balb/c mouse assessed as immune cell infiltration in lungs at 5 mg/kg qd administered intranasally for 7 days starting from 1 day post infection by hematoxylin and eosin staining based microscopic analysis; assay type: functional, organism-based; settings: A/Puerto Rico/8/1934(H1N1)
# Influenza A virus [15] = experiment: Antiviral activity against Influenza A virus (A/Puerto Rico/8/34(H1N1)) infected in Balb/c mouse assessed as protection against lethal virus challenge by measuring body weight at 5 to 10 mg/kg qd administered intranasally for 7 days starting from 1 day post infection measured for 14 days; assay type: functional, organism-based; settings: A/Puerto Rico/8/1934(H1N1); outline: as §4
# Influenza A virus [16] = experiment: as §2, with “Rico/8/34(H1N1)) infected in Balb/c mouse” for “Rico/8/34(H1N1))”, “immune cell infiltration” for “decrease”, “lungs” for “lung lesions”; assay type: functional, organism-based; settings: A/Puerto Rico/8/1934(H1N1)
# Influenza A virus [17] = experiment: (§6) Antiviral activity against Influenza A virus (A/Puerto Rico/8/34(H1N1)) infected in Balb/c mouse assessed as protection against lethal virus challenge by measuring body weight at 20 mg/kg administered intranasally as single dose at 2 hrs post infection measured up to 9 days post treatment; assay type: functional, organism-based; settings: A/Puerto Rico/8/1934(H1N1); outline: as §4
# Influenza A virus [18] = experiment: Antiviral activity against Influenza A virus (A/Puerto Rico/8/34(H1N1)) infected in Balb/c mouse assessed as protection against lethal virus challenge by measuring mouse survival at 5 to 10 mg/kg qd administered intranasally for 7 days starting from 1 day post infection measured for 14 days; assay type: functional, organism-based; settings: A/Puerto Rico/8/1934(H1N1); outline: as §4
# [19] = target: Neuraminidase (Influenza A virus (A/Memphis/1/1971(H3N2))) (UniProt P03471); experiment: Binding affinity to recombinant Influenza A virus (A/Moscow/10/99(H3N2)) Neuraminidase N2 expressed in baculovirus infected insect cells at 100 to 1000 nM measured up to 160 sec by surface plasmon resonance analysis; outline: as §5
# [20] = Aqueous solubility of compound; assay type: physicochemical; settings: buffer
# Influenza A virus [21] = experiment: as §3, with “14” for “9”, “treatment relative to control” for “treatment”; assay type: functional, A/Puerto Rico/8/1934(H1N1); outline: as §4
# Influenza A virus [22] = experiment: Antiviral activity against Influenza A virus (A/Puerto Rico/8/34(H1N1)) infected in MDCK cells assessed as plaque reduction after 72 hrs by toluidine blue staining based method; assay type: functional, A/Puerto Rico/8/1934(H1N1)
# Influenza A virus H3N2 [23] = experiment: Induction of viral aggregation in Influenza A virus (A/Moscow/10/99(H3N2)) at 1 mM after 3 hrs by transmission electron microscopic analysis; assay type: functional, organism-based; settings: A/Moscow/10/1999(H3N2)
# Outline: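 Virus (10^7 pfu in 150 μL DMEM) incubated at 37 °C for 3 h with 10 μL of 1 mM inhibitor stock in PBS, or without; then processed for transmission electron microscopy.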
# Influenza A virus [24] = experiment: as §6, with “14” for “9”, “treatment relative to control” for “treatment”; assay type: functional, A/Puerto Rico/8/1934(H1N1); outline: as §4
# [25] = Influenza A virus, A/Moscow/10/1999(H3N2), MDCK, 72 h, read-out: EC50
# Chain of Neuraminidase (Influenza A virus (A/Memphis/1/1971(H3N2))) (P03471 whole entry): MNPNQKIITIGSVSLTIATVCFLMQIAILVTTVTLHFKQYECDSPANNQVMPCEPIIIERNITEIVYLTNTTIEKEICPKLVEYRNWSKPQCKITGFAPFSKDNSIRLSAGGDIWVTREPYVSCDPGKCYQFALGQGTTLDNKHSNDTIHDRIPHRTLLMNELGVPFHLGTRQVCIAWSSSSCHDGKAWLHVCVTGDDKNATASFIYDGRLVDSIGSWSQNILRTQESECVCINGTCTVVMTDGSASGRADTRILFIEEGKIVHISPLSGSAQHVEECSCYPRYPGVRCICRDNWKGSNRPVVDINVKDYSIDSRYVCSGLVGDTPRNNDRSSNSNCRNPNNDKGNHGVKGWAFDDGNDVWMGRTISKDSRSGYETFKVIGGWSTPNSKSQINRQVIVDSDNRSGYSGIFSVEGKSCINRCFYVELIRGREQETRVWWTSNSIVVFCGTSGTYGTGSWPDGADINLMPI
smiles,measurement,setting,value
CC(=O)N[C@H]1[C@H]([C@H](O)[C@H](O)CO)OC(C(=O)O)=C[C@@H]1N=C(N)N [ZANAMIVIR],half-life,[1],32 min
same,Activity,MDCK,Non-Toxic
CCC(CC)O[C@@H]1C=C(C(=O)O)C[C@H](N)[C@H]1NC(C)=O [OSELTAMIVIR CARBOXYLATE],IC50,[2],0.8 nM
same,EC50,Influenza A virus [3],12.3 nM
same,Activity,MDCK,Non-Toxic
same,EC50,Influenza A virus H3N2 [4]; [25],7.1 nM
same,IC50,[5],0.4 nM
CC(=O)N[C@H]1[C@H]([C@H](O)[C@H](O)CO)OC(C(=O)O)=C[C@@H]1NC(=N)N [ZANAMIVIR],Activity,Influenza A virus [6],inactive
same,Activity,Influenza A virus [7],inactive
same,Activity,Influenza A virus [8],inactive
same,IC50,[2],1.5 nM
same,Activity,Influenza A virus [9],inactive
same,EC50,Influenza A virus [3],6.1 nM
same,Activity,Influenza A virus [10],inactive
same,Kd,[11],1.1 nM
same,Activity,Influenza A virus [12],inactive
same,Activity,Influenza A virus [13],inactive
same,Activity,Influenza A virus [14],inactive
same,EC50,Influenza A virus H3N2 [4]; [25],17.7 nM
same,Activity,Influenza A virus [15],Active
same,Activity,Influenza A virus [16],inactive
same,IC50,[5],3 nM
same,Activity,Influenza A virus [17],inactive
same,Activity,Influenza A virus [18],Active
COCCOCCOCCOCCOCCOCCOCCOCCOCCOCc1cn(CC(Cn2cc(COCCOCCOCCOCCOCCOCCOCCOCCOCCOC)nn2)(Cn2cc(COCCOCCOCCOCCOCCOCCOCCOCCOCCOC)nn2)Cn2cc(COCCOCCOCCOCCOCCOCCOCCOCCOCCOC)nn2)nn1,Activity,[19],inactive
same,Activity,MDCK,Non-Toxic
same,EC50,Influenza A virus H3N2 [4],Not Active
CC(=O)N[C@H]1[C@H]([C@H](OC(=O)NCCOCCOCCOCc2cn(CC(Cn3cc(COCCOCCOCCNC(=O)O[C@@H]([C@@H]4OC(C(=O)O)=C[C@H](NC(=N)N)[C@H]4NC(C)=O)[C@H](O)CO)nn3)(Cn3cc(COCCOCCOCCNC(=O)O[C@@H]([C@@H]4OC(C(=O)O)=C[C@H](NC(=N)N)[C@H]4NC(C)=O)[C@H](O)CO)nn3)Cn3cc(COCCOCCOCCNC(=O)O[C@@H]([C@@H]4OC(C(=O)O)=C[C@H](NC(=N)N)[C@H]4NC(C)=O)[C@H](O)CO)nn3)nn2)[C@H](O)CO)OC(C(=O)O)=C[C@@H]1NC(=N)N (stereo partly specified),solubility,[20],Soluble
same,IC50,[2],2.5 nM
same,Kd,[11],2.2 nM
same,IC50,[5],6.2 nM
CC(=O)N[C@H]1[C@H]([C@H](OC(=O)NCCOCCOCCOCCOCCOCCOCCOCCOCCOCCOCCOCCOCc2cn(CC(Cn3cc(COCCOCCOCCOCCOCCOCCOCCOCCOCCOCCOCCOCCNC(=O)O[C@@H]([C@@H]4OC(C(=O)O)=C[C@H](NC(=N)N)[C@H]4NC(C)=O)[C@H](O)CO)nn3)(Cn3cc(COCCOCCOCCOCCOCCOCCOCCOCCOCCOCCOCCOCCNC(=O)O[C@@H]([C@@H]4OC(C(=O)O)=C[C@H](NC(=N)N)[C@H]4NC(C)=O)[C@H](O)CO)nn3)Cn3cc(COCCOCCOCCOCCOCCOCCOCCOCCOCCOCCOCCOCCNC(=O)O[C@@H]([C@@H]4OC(C(=O)O)=C[C@H](NC(=N)N)[C@H]4NC(C)=O)[C@H](O)CO)nn3)nn2)[C@H](O)CO)OC(C(=O)O)=C[C@@H]1NC(=N)N (stereo partly specified),solubility,[20],Soluble
same,Activity,Influenza A virus [6],Active
same,Activity,Influenza A virus [7],Active
same,Activity,Influenza A virus [8],Active
same,IC50,[2],0.8 nM
same,Activity,Influenza A virus [9],Active
same,Activity,Influenza A virus [21],100%
same,Activity,Influenza A virus [22],<4 nM
same,EC50,Influenza A virus [3],1.2 nM
same,Activity,Influenza A virus H3N2 [23],inactive
same,half-life,[1],72 min
same,Activity,Influenza A virus [24],100%
same,Activity,Influenza A virus [12],Active
same,Activity,Influenza A virus [13],Active
same,Activity,Influenza A virus [14],Active
same,Activity,MDCK,Non-Toxic
same,EC50,Influenza A virus H3N2 [4]; [25],3.5 nM
same,Activity,Influenza A virus [15],Active
same,Activity,Influenza A virus [16],Active
same,IC50,[5],2.8 nM
same,Activity,Influenza A virus [18],Active
CC(=O)N[C@@H]1[C@H]([C@@H](OC(=O)NCCOCCOCCOCCOCCOCCOCc2cn(CC(Cn3cc(COCCOCCOCCOCCOCCOCCNC(=O)O[C@@H]([C@@H]4OC(C(=O)O)=C[C@H](NC(=N)N)[C@H]4NC(C)=O)[C@H](O)CO)nn3)(Cn3cc(COCCOCCOCCOCCOCCOCCNC(=O)O[C@@H]([C@@H]4OC(C(=O)O)=C[C@H](NC(=N)N)[C@H]4NC(C)=O)[C@H](O)CO)nn3)Cn3cc(COCCOCCOCCOCCOCCOCCNC(=O)O[C@@H]([C@@H]4OC(C(=O)O)=C[C@H](NC(=N)N)[C@H]4NC(C)=O)[C@H](O)CO)nn3)nn2)[C@H](O)CO)OC(C(=O)O)=C[C@@H]1NC(=N)N (stereo partly specified),solubility,[20],Soluble
same,IC50,[2],1 nM
same,Kd,[11],1.5 nM
same,IC50,[5],3.8 nM
